What was measured:
[1] = Radiolabeling efficiency/kinetics of chelators with ^90Y; assay type: physicochemical; conditions: pH 5.5, RT, TLC, triplicate
Summary of the method: (§1)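 Test compound (20 μg) in Chelex-treated 0.25 M NH4OAc (pH 5.5) was mixed with 90YCl3 or 177LuCl3 (2.22 MBq, 60 μCi, in 0.05 M HCl) using acid-washed, metal-free plasticware. The mixture was shaken at 1000 rpm at RT for 1 h. Aliquots taken at set times were run on silica gel ITLC in acetonitrile/water 3:2 and scanned by radio-TLC. Complex ran at ~50 mm, free radionuclide at ~30 mm.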

[2] = Radiolabeling efficiency/kinetics of chelators with ^177Lu; assay type: physicochemical; conditions: 1 min, pH 5.5, RT, TLC, triplicate
Summary of the method: as §1

Q: Which “radiolabeling efficiency (%)” value ([1]; 1 min) does the source give for `O=C(O)CN1CCN(CCN(CC(=O)O)CC(=O)O)CCN(CC(CCCc2ccc([N+](=O)[O-])cc2)N(CC(=O)O)CC(=O)O)CC1` (stereo not drawn) [3p-C-NEPA, 2-{[2-(4-{2-[Bis(carboxymethyl)amino]-5-(4-nitrophenyl)pentyl}-7-(carboxymethyl)-1,4,7-triazonan-1-yl)ethyl](carboxymethyl)amino}acetic acid] here?
A: The value was greater than 97%.

Q: What about the “radiolabeling efficiency (%)” value ([1]; 10 min) of the same compound?
A: The value was greater than 99%.

Q: And the “radiolabeling efficiency (%)” value [2]?
A: The value was greater than 97%.

Source: PMC7658932 (ACS Omega, 2020)
